How the values were obtained:
[1] = melting temperature; fluorescence melt of hairpins on a sequencing array, two-state fit, raised by 9.35 °C to match UV melts; settings: sodium 0.088 M
Outline: (§1)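 Melting temperature and folding enthalpy were obtained by bootstrapped two-state fitting. Fits used Cy3 fluorescence of library hairpins with annealed Cy3 and quencher oligos on a sequenced MiSeq flow cell, imaged in 50 mM Na-HEPES pH 8.0, 25 mM NaCl in 2.5 °C steps up to 60 °C and normalised to pre-quench Cy3 and control constructs. Four replicates were combined by inverse-variance weighting, and fitted temperatures were raised by 9.35 °C to match UV melts.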

[2] = folding enthalpy; higher = less favourable; fluorescence melt of hairpins on a sequencing array, two-state fit; settings: sodium 0.088 M
Outline: as §1

Sequence | Tm [1] | folding enthalpy [2]
GTCATAGAAATATGAC ((((((....)))))) | 45.6 °C | -30.2 kcal/mol
GTCATCGAAAGATAGAC ((((((....))).))) | 39.7 °C | -24.6 kcal/mol
GTCATCGAAAGATAGGAC ((((((....)))..))) | 30.9 °C | -15.7 kcal/mol
GTCATCGAAAGATGGGAC ((((((....)))..))) | 34.1 °C | -14.4 kcal/mol
GTCATCGAAAGATTGGAC ((((((....)))..))) | 30.9 °C | -17.7 kcal/mol
GTCATGCCGAAAGGCGAC (((..(((....)))))) | 41.3 °C | -12.3 kcal/mol
GTCATGGAAACATGAC ((((((....)))))) | 56.1 °C | -34.5 kcal/mol
GTCATGGGAAACTATGGC (.(((.(....).))).) | 32.1 °C | -22.4 kcal/mol
GTCATGTCGAAAGACGAC (((..(((....)))))) | 38 °C | -14.8 kcal/mol
GTCATTACGAAAGTAGAC (((..(((....)))))) | 26.7 °C | -9.42 kcal/mol
GTCATTCGAAAGAAGAC (((.(((....)))))) | 33 °C | -16.5 kcal/mol
GTCATTCGAAAGAAGGAC (((.(((....))).))) | 51.9 °C | -42.5 kcal/mol
GTCCAAACGAAAGTTGAC (((..(((....)))))) | 31.6 °C | -16.8 kcal/mol
GTCCAAGGAAACTCGGAC ((((.((....)).)))) | 38.8 °C | -30.6 kcal/mol
GTCCAAGGAAACTTAGAC (((.(((....))).))) | 24.5 °C | -13.7 kcal/mol
GTCCACGAAAGTGTAGAC ((((((....)))..))) | 38.9 °C | -20.1 kcal/mol
GTCCACGCGAAAGCGGAC (((..(((....)))))) | 45.8 °C | -12.9 kcal/mol
GTCCAGGGAAACCCAGAC (((..((....))..))) | 31.4 °C | -17.4 kcal/mol
GTCCAGGGAAACCCGGAC ((((.((....)).)))) | 51 °C | -36.1 kcal/mol

Sequence | Tm [1] | folding enthalpy [2]
GTCCAGGGAAACCTAGAC (((.(((....))).))) | 33.3 °C | -19 kcal/mol
GTCCAGGGAAACTTGGGC (.(((.(....).))).) | 34.7 °C | -29 kcal/mol
GTCCATCGAAAGATTGAC (((.(((....))).))) | 39.7 °C | -34.1 kcal/mol
GTCCATGCGAAAGCAGAC (((..(((....)))))) | 35.3 °C | -12.9 kcal/mol
GTCCATGGAAACATAGAC (((.(((....))).))) | 30.1 °C | -17.3 kcal/mol
GTCCCACGAAAGTGGAC (((.(((....)))))) | 49.9 °C | -13.1 kcal/mol
GTCCCCGAAAGGGCGGAC ((((((....)))..))) | 42.8 °C | -15.4 kcal/mol
GTCCCCGAAAGGGGGAC ((((((....))).))) | 68.5 °C | -17.1 kcal/mol
GTCCCCGAAAGGGTGAC ((((((....))).))) | 53.3 °C | -22.6 kcal/mol
GTCCCCGGAAACGAGGAC ((((.((....)).)))) | 48 °C | -32.1 kcal/mol
GTCCCCGGAAACGGAGAC (((.(((....))).))) | 47.7 °C | -28 kcal/mol
GTCCCGGGAAACCGGAAC ((.((((....)))).)) | 44.4 °C | -14.9 kcal/mol
GTCCCTACGAAAGTAGAC (((..(((....)))))) | 25.9 °C | -9.91 kcal/mol
GTCCCTCGAAAGAGTGAC (((.(((....))).))) | 45.3 °C | -31.9 kcal/mol
GTCCCTGCGAAAGCAGAC (((..(((....)))))) | 32.2 °C | -7.38 kcal/mol
GTCCCTGGAAACAAGGAC ((((.((....)).)))) | 34.7 °C | -20 kcal/mol
GTCCCTGGAAACGGGGAC (((((.(....).))))) | 56.4 °C | -49 kcal/mol
GTCCGACCGAAAGGTGAC (((..(((....)))))) | 36.6 °C | -16.6 kcal/mol
GTCCGACGAAAGTCAGAC (((.(((....))).))) | 50 °C | -23.5 kcal/mol

From the array DNA melting data of Ke et al. (doi:10.1101/2024.01.08.574731)
